Experimental data: the EternaBench riboswitch data

System: MS2 coat protein
Test: apparent Kd, MS2 coat protein; higher = weaker binding; RNA-MaP array; FMN 200 µM where present
Procedure, shortened: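 Designs were transcribed by stalled E. coli RNA polymerase on Illumina sequencing-chip clusters. They were titrated with SNAP-549-labelled MS2 coat protein from 0.7 or 1.5 nM, doubling to 3 µM, in 100 mM Tris-HCl pH 7.5, 80 mM KCl, 4 mM MgCl2, BSA, DTT, yeast tRNA and Tween-20, without and then with constant ligand. The apparent Kd is the median of filtered per-cluster fits after normalisation of green signal to red-channel RNA signal and control-cluster median Fmax.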

[1] = designed as: OFF switch for flavin mononucleotide, no ligand
[2] = ligand present: flavin mononucleotide, designed as: OFF switch for flavin mononucleotide
[3] = designed as: ON switch for flavin mononucleotide, no ligand
[4] = ligand present: flavin mononucleotide, designed as: ON switch for flavin mononucleotide

| Sequence | apparent Kd [1] | apparent Kd [2] | apparent Kd [3] | apparent Kd [4] |
| --- | --- | --- | --- | --- |
| GGAUGUCAAAGACAUCCAAUACGAACAUGAGGAUCACCCAUGUAGGAUAUGCUACUCAAAGAGUAGCAGAAGGACAUGUGCCUU | 33.6 nM | 271 nM |  |  |
| CAUUAUUAUCGAGGAUAUCCUAUUGAAAUUCUGGGAGAAGGCGGACUCAACAUGAGGAUCACCCAUGUGGGACGGAUGCUAGGA | 18.5 nM | 15.4 nM |  |  |
| ACAUGAGGAUCACCCAUGUAGAUACUAGAAGGGUAAGACUAGUAGUUACAUGACGACCAAGCAUUACAGGAUAUAGGAAUUGGA |  |  | 81.2 nM | 39.2 nM |
| UUUUUGUGAGGAUAUCAGUAGUAGAACAAUAGUACUACUACUGAGAAGGCACAUGAGGAUCACCCAUGUUCCUU | 16 nM | 34.6 nM |  |  |
| UUGGACGUCGUAGGAUAUGUAGGAUAUUCCUACAUGAGGAUCACCCAUGUUGACAUGGAAGAAGGCCAGAAGGACGAUGUCCAU |  |  | 930 nM | 100 nM |
| UCAUUUAUUACAGGAUAUGUUAGUAUUCAGUUGUUUGGUUAUUACUUAUUUACAGAAGGGUAGAACAUGAGGAUCACCCAUGUA |  |  | 407 nM | 329 nM |
| UGUUGUAUUACAGGAUAUCUAUUGUUUUUAUAUAGAGAAGGGUAUUCACAUGAGGAUCACCCAUGUAUAUACGAGGAAGUUGUG |  |  | 41.1 nM | 45.8 nM |
| CCUCCACAGGAGGAUAUCAUCAAACUAUUGUGAUGAGAAGGCCUGACAUGAGGAUCACCCAUGUUAUCGUGAUG | 56 nM | 185 nM |  |  |
| GGAGAGGUAGGAUAUGGAGCUUAGAACAUGAGGAUCACCCAUGUAGGACCACAUGAUUUGCCAGAAGGACCAGUCC | 421 nM | 558 nM |  |  |
| ACGACGAAAGUCGAACGAUGUAGCAGAAGGACAUGAGGAUCACCCAUGUCAGCUGUGACCUCAAAAUAGGAUAUGCUACAUCGA | 36.6 nM | 47.6 nM |  |  |
| AGAAAAUAUGGGUAGGAUAUAUAAAGAGAAACAUGAGGAUCACCCAUGUAAAGACGAGAGUCAAAAUAGAAGGACUAAAGAAAGAA |  |  | 76 nM | 59.6 nM |
| UCCACUGCUGAGAAGGGAUACGUCUGGUUCGCAUCAGGAUAUCGAUACAGUGCAGCAUGAGGACAUGAGGAUCACCCAUGUAUC |  |  | 11 nM | 8.98 nM |
| UGGUUCCUGCAGAAGGUGUAGGCGACUUGCUUGCAAGGAUAUGCACAUGAGGAUCACCCAUGUAGCUAAAAGUUUGCAACGUGG | 12.8 nM | 65.1 nM |  |  |
| AAGGUACGAGGAUAUACAUAGAUACAGACACAUGUUCAAGUACAUGAGGAUCACCCAUGUAGAAGGCGUAUAUA | 38.7 nM | 160 nM |  |  |
| GAUGCUAUCCGAGGAUAUUCAUACCGGAAACGGACAUGAGGAUCACCCAUGUGGCGAAAGCCUUGGGAGAAGGCGGAUAGCAUC |  |  | 581 nM | 23.4 nM |
| GGAACUCAUGUAGGAUAUGCAUGGCGAAGCUACGCAGAAGGACAUGAGGAUCACCCAUGUUCUAGCGUCUGGAUACAGAUGCAA | 169 nM | 130 nM |  |  |
| UUCGCUAAGGUGUAGCGAGACUUGCAAGAAGGGUGAAGAACAUGAGGAUCACCCAUGUAAGCCUUACAGGAUAUUGCUUGACGA |  |  | 106 nM | 36.4 nM |
| GCACGACAUGUAGGAUAUCGAGCGCCGGGCGCUCGAGAAGGACAUGAGGAUCACCCAUGUAUUCUGAGUGACCGAGGUCUGUGC | 72.9 nM | 594 nM |  |  |
| GGCAGAUUCCACAUGAGGAUCACCCAUGUGCUCUUCCGGGCACAGGAUAUCCGCAGUGGUUUCUUGGAGAAGGGUGCUGAUUAA |  |  | 26.8 nM | 42.4 nM |
| GCUGCAUAGGCAGGAUAUGCAAUAAUUCGAAUAAAAUAUAACGAAUUAACAUGAGGAUCACCCAUGUAGAAGGGCCUGUGCAGC | 5.51 nM | 4.99 nM |  |  |
| AAAAUUGGCAGAUAAAAGGUCACACAGGAUAUACUCCCAACAUGAGGAUCACCCAUGUACUGGCGGUAGAAGGGUGGGAUCCUC |  |  | 50.7 nM | 13.5 nM |
| UAAUUGUGAGGAUAUUCGUUUUACACGGAGACGUGUAGAACGGAGAAGGCACAUGAGGAUCACCCAUGUUCCUU | 18 nM | 100 nM |  |  |
| AAGGACUGAAUAAUAAGUAGAAAUACAUGAGGAUCACCCAUGUAGGAUAUCGUCAGGAAUACUGACGAGAAGGACAUACAGUCC | 13.6 nM | 16.7 nM |  |  |
| GGAGCAUAUGUCAGGAUAUCGUGGUCGAUAGAUCACGAGAAGGGACAUGAGGAUCACCCAUGUCUGUCCGCUCC | 14.2 nM | 16.4 nM |  |  |

| Sequence | apparent Kd [1] | apparent Kd [2] | apparent Kd [3] | apparent Kd [4] |
| --- | --- | --- | --- | --- |
| GGAUAGGACAGAGGAUAUACCGAUAGGAUCUACUAUCGAACAAUUCUCACAUGAGGAUCACCCAUGUAGAAGGCUGUCCUAUCG | 16.6 nM | 29.4 nM |  |  |
| AAUUCACAUGAGGAUCACCCAUGUCAGGAUAUGGUUUCGCGGGUUUCGGUGCGUGAGGCCAGAAGGGACAGCUA | 53.3 nM | 72.4 nM |  |  |
| ACGCGUUGGGAGAAGGUACAUUAAAUUAGUUUAACAUGAGGAUCACCCAUGUAAGGAUAUCCCAUCGUGUAAUAUUAUACAGCA | 10.2 nM | 12.2 nM |  |  |
| UAAGAGUGAGGAUAUACGUCGCUGGUCAGGAUGGACGCAUGACAUGAGGAUCACCCAUGUAGAAGGCACAAAAC | 23.8 nM | 43.7 nM |  |  |
| AUUAUAAUUGAAGGAUAUCUAUAUCCAACAUGAGGAUCACCCAUGUUGAGGAUCACCCAUGUAAAGGAGAAGGUUAAUUAUAAU |  |  |  | 24.6 nM |
| GUUUCGUGAGGAUAUGUGGCUUCGAUCGUGCGAAGAAGGCUACAGAAGGCACAUGAGGAUCACCCAUGUUCCUC | 85.7 nM | 592 nM |  |  |
| CUGUGAGGGAUCCAGAAUUACAACAUGAGGAUCACCCAUGUACAGGAUAUAGGGUUGAUAGGCGCCUAGAAGGGUAUGAUCACG | 632 nM | 584 nM |  |  |
| AUUAUGAAUGCAGGAUAUGAUUAACAUGAGGAUCACCCAUGUGGUGUUGUGAGUAAGGAGAGUGAUCAGAAGGGCAUUUUUUUU |  |  | 593 nM | 585 nM |
| CAUAUGUGAGGAUAUGACAAUGGUAUCUUCGGAUACCAUUGUCAGAAGGCACAUGAGGAUCACCCAUGUGGAUC | 222 nM | 30.7 nM |  |  |
| UUCGUGUGACAGAAGGGUCUUUCAGGCUGGGAGGCAGGAUAUGUGACAUGAGGAUCACCCAUGUUGGUAUCGUCUGUGUGUACG | 6.7 nM | 14.6 nM |  |  |
| UGCAGCGUGCACAUGAGGAUCACCCAUGUGCCAGCGGACGCACAGGAUAUGCAAUCGUACGGCUAGCAGAAGGGUGGGUCUCAC |  |  | 13.5 nM | 7.13 nM |
| CUUUUGGCAGGAUAUGCUUUUUUUGACAUGAGGAUCACCCAUGUGAUGCAGUUUGGGUUUGCAGAAGGGCCUGAGU | 98.1 nM | 131 nM |  |  |
| CUCAUGUAAGGAUAUGACUACAUAAAAAAAAAAAAAUGUAGUCAGAAGGUACAUGAGGAUCACCCAUGUACAAA | 53.7 nM | 35 nM |  |  |
| CCACGACCGGAGAAGGCAGUUUGUGGGCCUGUUCCUGUCGGAUACAUGAGGAUCACCCAUGUACCUGAGGAUAUCUGGUCGUAG | 4.99 nM | 5.57 nM |  |  |
| UAUAUAUAGUAAGGAUAUGUAAUUCUUUUAUAAACAGAAGGUACUGACAUGAGGAUCACCCAUGUUUUAGUGUGGGCAUGUAGA | 66.3 nM | 81.9 nM |  |  |
| CUCAAACAUGAGGAUCACCCAUGUGUUGUCAUGGGAGGAUAUCCCAGUUCGGUGACGUCGGGAGAAGGCCUAUGUC |  |  | 113 nM | 35.2 nM |
| CAUAACUUUUCUCAUGUAAACAUGAGGAUCACCCAUGUAAUGAGAAGGAGGAGGAAGAGAGAAUCCUAGGAUAUCAGAAUUGUU | 6.41 nM | 6.84 nM |  |  |
| CGUGGACAUGAGGAUCACCCAUGUGAGGAUAUCGGCUGGUACGUGUUGGCUGGCAUCUCGAGAAGGCACAUAGU | 43.8 nM | 80.4 nM |  |  |
| GAUGGCUUAGGAUAUCAAAGUUACCACAUGAGGAUCACCCAUGUAUGGGAGAUGGAUAAAUGAGAAGGAGGGUGUU | 174 nM | 133 nM |  |  |
| CUCAAACAUGAGGAUCACCCAUGUGUUGUCAUGGGAGGAUAUCCAAGUUCGUUGUAGUCGGGAGAAGGCCUAUGUC |  |  | 213 nM | 41.1 nM |
| AUUUAUGGCCAGAAGGACAUGAGGAUCACCCAUGUAGGAUAUGGACGAUUUUGCUCGGCGGCUUGUUUAGGAAGCACCGGUGGU |  |  | 10.7 nM | 6.85 nM |
| GGGACGAAAGUCGAACGAUGUAGCAGAAGGACAUGAGGAUCACCCAUGUCAGCUGUAACAGCCAUGUAGGAUAUGCUACAUCCC | 4.61 nM | 5.96 nM |  |  |
| AUUAUUUUCGAAGGAUAUGGAUACAUGAGGAUCACCCAUGUAUAAAAUGAGAUCUAUUAUAUGAUCCAGAAGGUCGUUGUUUAU | 35.6 nM | 68.8 nM |  |  |
| CCUUGACAUGAGGAUCACCCAUGUGAGGAUAUGAUGCGAUCGUCGAAAGACGAUAGCAUCAGAAGGCACAUAUG | 23.4 nM | 95.7 nM |  |  |
